Calb FLC – C. albicans growth modulation with fluconazole. 300,000 tested, 0.57% active. growth inhibition, % (no concentration beside the values). C. albicans CaCi-2 (fluconazole-resistant clinical isolate) + fluconazole, Alamar Blue growth, 48 h;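 active = growth inhibition above about 58% in most replicates, limit read from the data, passing the limit was not always enough; inconclusive = exactly half the replicates above a set limit; inactive = most replicates below a set limit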;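 also: all wells also contain fluconazole at 8 µg/ml as a sub-toxic cotreatment; 0% = median of DMSO wells and 100% = median of geldanamycin control wells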
ARFGAP1 inhibitor – rat ARFGAP1 inhibition; Arfgap1-stimulated ARF1 GTP hydrolysis, GDP FP detection; inhibition, % at 16.5 µM; Q62848; 360,000 tested, 0.26% active;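 active = inhibition above a per-plate limit, mean inhibition of low control wells plus 3 SD, cut at about 25% in these data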;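 also: 0% = DMSO wells with enzyme and 100% = wells lacking Arfgap1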
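Material: rat Arfgap1 catalytic domain, aa 1-136; also added: human ARF1(Δ1-17)-GTP substrate; compound dosing: one concentration, 16.5 µM, DMSO 1.26%; incubation: GTP hydrolysis reaction 2 h at 25 °C; measured by: Tracer-displacement fluorescence polarization with EDTA stop, 620/688 nm; evaluation: % inhibition from polarization; repeats: one replicate per compound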
SKKanGAS inh – blocks kanamycin growth of S. pyogenes SKKanGAS strain | BacTiter-Glo, 6 h | inhibition, % at 7.5 µM | 300,000 tested, 1.3% active | AID 1662;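 active = mean replicate score, as percent of positive control median, at least 50; inconclusive = mean below 50 but one replicate at or above 50; inactive = mean and every replicate below 50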;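 also: strain carries kanamycin resistance gene driven by streptokinase promoter and grows in 40 µg/ml kanamycin; loss of luminescence reflects streptokinase promoter inhibition or plain growth inhibition; 0% = median of DMSO wells and 100% = positive control at its reference dose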
ASAP1 GAP inh – blocks human ASAP1-stimulated Arf1 GTP hydrolysis. GDP FP detection. inhibition, % at 16.5 µM. 360,000 tested, 0.19% active. AID 624377; in the data active = inhibition above about 25%;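 also: 0% = vehicle with enzyme and substrate and 100% = no enzyme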
HGIII-sPLA2 inh – Blocks human group III sPLA2 activity; Q9NZ20; QFRET BODIPY PC-A2 liposome hydrolysis, fluorescence; AID 743126; 370,000 tested, 0.56% active; inhibition, % at 12.2 µM;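 active = inhibition above mean plus 3 SD of compounds lying within the high and low control bounds, cut at about 19% in these data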;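 also: 0% = median of test compound wells and 100% = no enzyme DMSO wells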
Target sequence (Q9NZ20 whole entry, looked up): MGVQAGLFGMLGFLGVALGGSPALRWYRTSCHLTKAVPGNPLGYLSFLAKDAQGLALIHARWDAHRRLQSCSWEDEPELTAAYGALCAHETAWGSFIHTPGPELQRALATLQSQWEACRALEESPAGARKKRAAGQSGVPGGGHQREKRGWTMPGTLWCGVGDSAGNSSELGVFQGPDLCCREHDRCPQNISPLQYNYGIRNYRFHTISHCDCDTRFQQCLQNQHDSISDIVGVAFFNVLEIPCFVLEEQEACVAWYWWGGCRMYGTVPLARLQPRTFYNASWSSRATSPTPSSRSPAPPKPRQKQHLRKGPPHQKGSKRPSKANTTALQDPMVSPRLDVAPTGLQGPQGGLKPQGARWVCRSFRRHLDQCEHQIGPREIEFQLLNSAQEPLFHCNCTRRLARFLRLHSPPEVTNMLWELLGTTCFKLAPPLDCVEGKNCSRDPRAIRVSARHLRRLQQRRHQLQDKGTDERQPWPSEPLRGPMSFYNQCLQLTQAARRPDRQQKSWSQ
* hit, by the source's call; ? = inconclusive; / = no result given. A selection: hits, their analogues and other compounds. The true share with any hit is near 2.3%.

SMILES | Calb FLC | ARFGAP1 inhibitor | SKKanGAS inh | ASAP1 GAP inh | HGIII-sPLA2 inh
Nc1ccc2nc(-c3ccccc3)[nH]c2c1 | 3 | 9 | 5 | -1 | 9
COc1cccc(/C=N/NC(=O)c2c(C)nc3ccc(Cl)cn23)c1O | 104* | -7 | 103* | 11 | 10
Cc1cccc(NC2=NC(C)(C)N=C(N)N2)c1 | 0 | -11 | 111* | 5 | 8
O=C(COC(=O)C1CCC1)Nc1cc(S(=O)(=O)N2CCCCC2)ccc1Cl | 5 | 6 | 2 | -14 | 4
CCOc1ccccc1NC(=O)c1nc(S(=O)(=O)Cc2ccccc2)ncc1Cl | -4 | -15 | 59* | 7 | 2
CC(=O)CC[C@H]1CC[C@]2(CCCN(S(C)(=O)=O)C2)O1 | / | / | / | / | 18
O=C(N[C@H](Cc1ccccc1)C(=O)N1CCN(Cc2ccccn2)CC1)[C@H]1O[C@@H](n2ccc(=O)[nH]c2=O)[C@H](O)[C@@H]1O | / | 0 | / | -8 | 3
O=C(N/N=C/c1coc2ccccc2c1=O)c1ccccc1 | 13 | -11 | 0 | -4 | -2
Nc1ccn([C@@H]2O[C@H](C(=O)NCC(=O)N3CCOCC3)[C@@H](O)[C@H]2O)c(=O)n1 | / | -9 | / | -7 | 6
Cc1cc(O)cc(=O)n1-c1cc(Cl)cc(Cl)c1 | / | 6 | / | -2 | -3
Cc1ccc(S(=O)(=O)c2ncccc2[N+](=O)[O-])cc1 | 108* | 11 | 0 | -5 | -1
CO[C@H]([C@H](C)/C=C/N(C)C=O)[C@@H](C)C(=O)CC[C@H](C)[C@H](O)[C@H](C)[C@H]1OC(=O)/C=C/C(C)=C/C[C@H](O)C[C@@H]2C=CC[C@@H](C[C@H](OC)C(C)(O)[C@@H](OC)C[C@@H](OC)[C@@H]1C)O2 (stereo partly specified) | / | / | / | / | -22
Cc1ccc(C(=O)/C=C/c2cc(Br)cc(Br)c2O)o1 | 55 | -8 | 66* | 14 | -10
CC(c1ccc(F)cc1)n1c(-c2ccc3ccccc3n2)n[nH]c1=S (stereo unspecified) | 30 | 0 | -2 | 2 | -7
COc1ccc(C(=O)NCC(=O)OCCCOC(=O)CNC(=O)c2ccc(OC)c(OC)c2)cc1OC | 3 | 13 | 50* | 0 | 10
O=C(Nc1cccc(C(F)(F)F)c1)C1(c2ccccc2)CC1 | 6 | 0 | -5 | 11 | 5
CS(=O)(=O)c1nsc2nc(=O)c(/C=C3\C=Nc4ccccc43)c(N)n12 | -3 | 10 | 20 | -2 | -18
Cc1cnc(CN2CCCC(C(=O)c3ccc4c5c(cccc35)CC4)C2)[nH]1 (stereo unspecified) | -38 | -11 | 18 | -6 | -7
CC(Oc1ccc(Cl)cc1Cl)C(=O)Nc1ccc2oc(-c3ccncc3)nc2c1 (stereo unspecified) | -5 | -2 | 51* | -2 | 7
Cc1ccc(C(=O)NC(=S)NNC(=O)c2cccc([N+](=O)[O-])c2)cc1 | 10 | -10 | 74* | -5 | 1
Cc1cccc(C)c1OCC(=O)Nc1ccccc1N1CCCCC1 | -1 | -2 | 86* | 0 | -8
COC(=O)[C@]12C[C@H](CC(=O)NCCCN3CCCC3=O)C(=O)N(Cc3ccco3)C1=C[C@H](C(C)(C)C)O[C@@H]2C | / | / | / | / | 3
S=C(Nc1ccc(Oc2ccccc2)cc1)NC1CCCCCC1 | -9 | 7 | 18 | -7 | -7
O=C(Nc1nnc(SCc2ccc(Cl)cc2)s1)c1cnccn1 | 80* | -8 | 22 | -13 | 11
O=C(CSc1nnc(-c2ccncc2)n1Cc1ccco1)OC1CCCCC1 | -10 | / | 4 | / | /
SMILES | Calb FLC | ARFGAP1 inhibitor | SKKanGAS inh | ASAP1 GAP inh | HGIII-sPLA2 inh
O=C(O)c1ccc(Nc2cnc3ccccc3n2)cc1 | 95* | 6 | 1 | 4 | 6
COC(=O)[C@]12C[C@H](CC(=O)NCC34CC5CC(CC(C5)C3)C4)C(=O)N(Cc3cccc4ccccc34)C1=C[C@H](C1CCCC1)O[C@@H]2C | / | / | / | / | -4
COC(=O)C1=C(C)N(C)C(=NCc2cccc(C(F)(F)F)c2)NC1c1ccc(Cl)cc1 (stereo unspecified) | / | 0 | / | 5 | -10
CCCn1c(NC(=O)c2cccc(S(=O)(=O)N3CCCC3)c2)nc2ccccc21 | -6 | -3 | 64* | -7 | -2
CC1CCCCN1c1cc(C#N)c(C#N)cc1[N+](=O)[O-] (stereo unspecified) | -7 | 8 | 12 | 3 | 4
CC(=O)Nc1cccc(-c2csc(Nc3ccc(C)cn3)n2)c1 | 91* | 9 | -2 | 9 | -33
CCN(Cc1ccccc1)C(=O)CCCN1C(=O)COc2ccc(C)cc21 | / | / | / | / | -3
O=C(NNC(=S)NC(=O)c1cccc([N+](=O)[O-])c1)c1ccc(Br)cc1 | / | 6 | 68* | -3 | 3
